The source of these data is PubChem BioAssay.

Structures are written as SMILES. Active and inactive are the calls of the source.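 The calls were made as follows, unless noted: active = viability loss from added drug above about 55%, and viability with drug at most 40%, in both replicates (limit read from the data, passing the limit was not always enough); inconclusive = both conditions met in only one replicate; inactive = neither replicate meets both conditions.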

Test [1] in a line: Her2 expression decrease, cell viability multiplex – SKBR3 breast tumor cells, AlphaScreen, ATP viability, primary screen (AID 461;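 active = Her2 level under about 52% in both replicate screens, with viability over 70% of control, limit read from the data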;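 as to Her2 level: lower value means less Her2 protein in the cells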;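 as to viability: percent of carrier control wells set as 100% viability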). The conditions noted are these: SKBR3 Her2 protein level, 18-24 h, measured here: SKBR3 viability, ATP luminescence, at 10 µM. Background: Bead proximity is the source of the signal in Alpha formats.
The target in test [2] is Receptor tyrosine-protein kinase erbB-2 (Homo sapiens) (UniProt P04626). The test is described as above. The conditions noted are these: 18-24 h, at 10 µM, stronger effect = lower value.
Chain of Receptor tyrosine-protein kinase erbB-2 (Homo sapiens) (P04626 whole entry, looked up): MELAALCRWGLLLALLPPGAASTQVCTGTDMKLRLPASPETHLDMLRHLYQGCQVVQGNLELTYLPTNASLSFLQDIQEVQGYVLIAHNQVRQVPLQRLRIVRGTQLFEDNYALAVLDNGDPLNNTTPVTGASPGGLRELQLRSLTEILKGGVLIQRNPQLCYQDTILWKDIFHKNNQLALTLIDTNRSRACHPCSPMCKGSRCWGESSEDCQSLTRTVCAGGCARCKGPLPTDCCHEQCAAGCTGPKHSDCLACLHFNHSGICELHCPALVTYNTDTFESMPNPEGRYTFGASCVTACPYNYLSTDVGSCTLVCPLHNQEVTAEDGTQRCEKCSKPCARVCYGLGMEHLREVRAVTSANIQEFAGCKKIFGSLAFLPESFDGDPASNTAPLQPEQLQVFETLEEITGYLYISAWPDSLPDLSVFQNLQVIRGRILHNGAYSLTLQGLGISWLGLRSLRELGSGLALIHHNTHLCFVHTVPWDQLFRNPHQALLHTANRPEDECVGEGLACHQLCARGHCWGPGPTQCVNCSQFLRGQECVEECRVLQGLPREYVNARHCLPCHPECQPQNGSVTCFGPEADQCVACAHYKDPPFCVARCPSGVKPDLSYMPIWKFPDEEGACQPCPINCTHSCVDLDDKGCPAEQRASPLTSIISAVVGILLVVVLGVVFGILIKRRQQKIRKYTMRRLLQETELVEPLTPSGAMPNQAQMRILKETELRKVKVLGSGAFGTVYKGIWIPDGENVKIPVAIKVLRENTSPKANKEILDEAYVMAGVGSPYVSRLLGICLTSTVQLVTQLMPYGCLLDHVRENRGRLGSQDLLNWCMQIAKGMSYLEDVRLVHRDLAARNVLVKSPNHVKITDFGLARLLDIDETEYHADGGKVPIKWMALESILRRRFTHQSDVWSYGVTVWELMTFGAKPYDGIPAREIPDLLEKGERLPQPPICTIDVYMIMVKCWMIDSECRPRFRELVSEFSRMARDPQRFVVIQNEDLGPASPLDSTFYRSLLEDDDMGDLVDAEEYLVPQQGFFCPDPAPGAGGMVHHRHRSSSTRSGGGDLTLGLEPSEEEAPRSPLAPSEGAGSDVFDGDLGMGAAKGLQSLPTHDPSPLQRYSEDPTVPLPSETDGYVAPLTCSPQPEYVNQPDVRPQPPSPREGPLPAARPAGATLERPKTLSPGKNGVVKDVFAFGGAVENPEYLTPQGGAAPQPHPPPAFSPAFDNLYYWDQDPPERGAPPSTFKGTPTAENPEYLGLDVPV
A short description of test [3]: reduced viability of SK-BR-3 breast cancer cells – cell-based, 24 h, human, pilot screen (AID 572;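 active = viability at or below 10% of carrier control in both of two separate runs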;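 also: compound exposure lasted between 18 and 24 h rather than exactly 24 h; 100% = carrier-treated control wells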). The conditions noted are these: SK-BR-3 viability, CellTiter-Glo luminescence, at 10 µM, stronger effect = lower value. On the technique in general: ATP-based viability assays read luminescence as a measure of living cells.
A short description of test [4]: HUVEC growth inhibition – cell-based, human, primary screen (AID 575;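 active = viability at or below 30% in both replicate assays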;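 also: 100% = median of untreated cell wells with 0.1% DMSO on each plate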). The conditions noted are these: HUVEC proliferation, CellTiter-Glo luminescence, 72 h; at 10 µM; stronger effect = lower value. In a few lines:
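Timing: 72 h treatment at 37 °C; material: HUVEC primary cells; technique: CellTiter-Glo luminescence measuring cellular ATP; controls: vehicle and MePR control wells; measure: percent of median DMSO-control luminescence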

The nature of test [5]: H69AR cell proliferation blockers – human, duplicate replicates, primary screen (AID 580;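 active = viability at or under a set limit in both replicates, limit being median viability minus 3 SD, cut at about 48% in these data, passing the limit was not always enough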;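 also: 100% = mean luminescence of untreated wells and 0% = no signal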). The conditions noted are these: H69AR lung tumor cells viability, ATP luminescence, 72 h; at 10 µM; stronger effect = lower value.
Test [6] is described as follows: MRP1 drug-resistance reversers in H69AR cells – cell-based, doxorubicin co-treatment, pilot screen (AID 601). Particulars: CellTiter-Glo, 72 h, at 10 µM; for differential viability (reversal): stronger effect = higher value.
Test [7] is described as follows: yeast transport mutant growth inhibition pilot in 384-well plates, post-Golgi transport modulator project (AID 636; in the data active = inhibition above about 31%). Particulars: absorbance 615 nm, about 18 h, stronger effect = higher value.
Test [8] is described as follows: growth suppression of yeast trafficking mutant, preliminary HTS, modulators of trafficking downstream of Golgi apparatus project, 1536-format plate, OD 615 nm (AID 637; in the data active = inhibition above about 30%). Particulars: yeast transport mutant growth, absorbance 615 nm, 18 h; stronger effect = higher value.
Where [9] appears, read: H69AR cells + 2 uM doxorubicin, measured here: viability with 2 uM doxorubicin, stronger effect = lower value.
Setting [10] is: H69AR cells, compound alone cytotoxicity.

As a reminder, the viability is a read-out of living cells in per cent, often relative to untreated cells. For orientation: inhibition means the change of the read-out against control, counted positive when it falls. Take `COc1ccccc1N1CCN(S(=O)(=O)CC23CCC(CC2=O)C3(C)C)CC1` (stereo not given): the viability in test [1] was 102%; in test [3] it was 102% (inactive); in test [4], 76.9% (inactive); in test [5] it was 84.5% (inactive); in test [6] (setting [9]) it was 83.6%; in test [6] (setting [10]), 84.5%. Moreover, in test [2], the Her2 level is 94% (inactive). For the same compound, the differential viability (reversal) in test [6] (H69AR cells + 2 uM doxorubicin) is 0.875% (inactive). Also, the figures for the inhibition in test [7] and in test [8] were -0.52% (inactive) and -3.67% (inactive), respectively.
As for `CCOc1ccc(NC(=O)CN2CCN(CC(=O)c3ccc(OCC)cc3)CC2)cc1`, the viability in test [1] is 95%; in test [3], 95% (inactive); in test [4], 77.8% (inactive); in test [5], 89.3% (inactive); in test [6] (setting [9]) it was 88.1%; in test [6] (setting [10]), 89.3%. Further, the Her2 level in test [2] was 89% (inactive). In addition, the differential viability (reversal) in test [6] (H69AR cells + 2 uM doxorubicin) was 1.23% (inactive). The inhibition in test [7] was -4.87% (inactive); in test [8], -2.83% (inactive).
`CCOc1ccc2oc(-c3ccccc3)c(C(=O)N3CCN(CCO)CC3)c2c1`: the viability in test [1] is 97.5%; in test [3] it was 97.5% (inactive); in test [4], 74.3% (inactive); in test [5] it was 72.9% (inactive); in test [6] (setting [9]) it was 69.6%; in test [6] (setting [10]) it was 72.9%. Further, the Her2 level in test [2] is 83% (inactive). The differential viability (reversal) in test [6] (H69AR cells + 2 uM doxorubicin) is 3.36% (inactive). Further, the inhibition was -4.42% (inactive) in test [7] and 0% (inactive) in test [8].
For `CC1Cc2ccccc2N1C(=O)c1cnsn1` (stereo not given), the viability in test [1] is 136%; in test [3] it was 136% (inactive); in test [4], 86.3% (inactive); in test [5], 97.8% (inactive); in test [6] (setting [9]) it was 87.4%; in test [6] (setting [10]), 97.8%. The Her2 level in test [2] is 103% (inactive). Moreover, the differential viability (reversal) in test [6] (H69AR cells + 2 uM doxorubicin) was 10.4% (inactive). The inhibition is -6.71% (inactive) in test [7] and -10.8% (inactive) in test [8].
For `O=C(CSc1nc(O)cc(=O)n1-c1ccccc1)N1CCCCC1`, the viability was 100% in test [1]; 100% (inactive) in test [3]; 80.8% (inactive) in test [4]; 98.8% (inactive) in test [5]; 96.4% in test [6] (setting [9]); 98.8% in test [6] (setting [10]). Also, the Her2 level in test [2] was 77% (inactive). The differential viability (reversal) in test [6] (H69AR cells + 2 uM doxorubicin) is 2.4% (inactive). For the same compound, the inhibition in test [7] is -6.44% (inactive); in test [8] it was 3.97% (inactive).
`Cn1cccc1Cc1nnc(SCC(N)=O)n1-c1ccc(F)cc1`: the viability is 88% in test [1]; 88% (inactive) in test [3]; 98.5% (inactive) in test [4]; 99.8% (inactive) in test [5]; 87.6% in test [6] (setting [9]); 99.8% in test [6] (setting [10]). For the same compound, the Her2 level in test [2] is 94.5% (inactive). In test [6] (H69AR cells + 2 uM doxorubicin), the differential viability (reversal) was 12.2% (inactive). For the same compound, the inhibition in test [7] was -1.28% (inactive); in test [8], 1.33% (inactive).
For the compound `CC(C)N(O)C(=O)NC(C)(C)C`, the viability was 110% in test [1]; 110% (inactive) in test [3]; 97.8% (inactive) in test [4]; 93.8% (inactive) in test [5]; 98.9% in test [6] (setting [9]); 93.8% in test [6] (setting [10]). For the same compound, the Her2 level in test [2] was 99% (inactive). Also, the differential viability (reversal) in test [6] (H69AR cells + 2 uM doxorubicin) is -5.12% (inactive). Also, the inhibition in test [7] was -2.8% (inactive); in test [8] it was 5% (inactive).
Regarding `Cc1sc2nc(SCc3nc4ccccc4[nH]3)n(Cc3ccco3)c(=O)c2c1C`, the viability in test [1] was 96.5%; in test [3], 96.5% (inactive); in test [4], 91.7% (inactive); in test [5], 84.6% (inactive); in test [6] (setting [9]) it was 76.6%; in test [6] (setting [10]), 84.6%. Further, the Her2 level in test [2] is 92.5% (inactive). The differential viability (reversal) in test [6] (H69AR cells + 2 uM doxorubicin) is 8.02% (inactive). In addition, the figures for the inhibition in test [7] and in test [8] were -0.13% (inactive) and -1.8% (inactive), respectively.
In the case of `CCn1cc(C(=O)OCc2ccc(F)cc2)c(=O)c2ccc(C)nc21`, the viability is 104% in test [1]; 104% (inactive) in test [3]; 89.3% (inactive) in test [4]; 79.3% (inactive) in test [5]; 78.1% in test [6] (setting [9]); 79.3% in test [6] (setting [10]). Besides, the Her2 level in test [2] is 82% (inactive). Also, in test [6] (H69AR cells + 2 uM doxorubicin), the differential viability (reversal) was 1.26% (inactive). Also, the inhibition was -2.27% (inactive) in test [7] and 0.16% (inactive) in test [8].
On to `COc1ccc(CNC(=O)Cn2nc(C(F)(F)F)c3c2CCC3)cc1`, for which the viability in test [1] is 89.5%; in test [3], 89.5% (inactive); in test [4], 103% (inactive); in test [5] it was 99.5% (inactive); in test [6] (setting [9]), 87.6%; in test [6] (setting [10]) it was 99.5%. In test [2], the Her2 level was 91.5% (inactive). Besides, in test [6] (H69AR cells + 2 uM doxorubicin), the differential viability (reversal) is 11.9% (inactive). Moreover, the inhibition was -6.13% (inactive) in test [7] and 5.74% (inactive) in test [8].
As to `O=C(Nc1cccc(F)c1)N1CC=C(n2c(=O)[nH]c3ccccc32)CC1`, the viability was 111% in test [1]; 111% (inactive) in test [3]; 93.4% (inactive) in test [4]; 81.9% (inactive) in test [5]; 76.7% in test [6] (setting [9]); 81.9% in test [6] (setting [10]). Also, in test [2], the Her2 level is 86.5% (inactive). For the same compound, the differential viability (reversal) in test [6] (H69AR cells + 2 uM doxorubicin) was 5.16% (inactive). Besides, the inhibition in test [7] is -4.21% (inactive); in test [8], 0.91% (inactive).
As for `Cc1cc(C(=O)CSCCCn2c(=O)[nH]c3ccccc32)c(C)n1C`, the viability in test [1] was 105%; in test [3] it was 105% (inactive); in test [4], 110% (inactive); in test [5], 98.1% (inactive); in test [6] (setting [9]) it was 88.7%; in test [6] (setting [10]), 98.1%. Further, the Her2 level in test [2] is 98% (inactive). Further, in test [6] (H69AR cells + 2 uM doxorubicin), the differential viability (reversal) is 9.45% (inactive). In addition, the inhibition in test [7] was 0.41% (inactive); in test [8] it was -5.08% (inactive).
As to `Cc1coc(NC(=O)CSc2nc(-c3ccncc3)cc(C(F)(F)F)c2C#N)n1`, the viability in test [1] was 106%; in test [3], 106% (inactive); in test [4] it was 79% (inactive); in test [5], 71.8% (inactive); in test [6] (setting [9]), 70.4%; in test [6] (setting [10]), 71.8%. The Her2 level in test [2] is 71% (inactive). For the same compound, the differential viability (reversal) in test [6] (H69AR cells + 2 uM doxorubicin) is 1.41% (inactive). Besides, the values for the inhibition in test [7] and in test [8] were -2.5% (inactive) and 0.73% (inactive), respectively.
For the compound `Nc1nc2n(n1)C(c1cccc(Cl)c1)CC(c1ccc(F)cc1)N2` (stereo not given), the viability in test [1] is 86.5%; in test [3] it was 86.5% (inactive); in test [4], 106% (inactive); in test [5] it was 100% (inactive); in test [6] (setting [9]), 111%; in test [6] (setting [10]), 100%. Further, the Her2 level in test [2] is 97.5% (inactive). The differential viability (reversal) in test [6] (H69AR cells + 2 uM doxorubicin) is -10.5% (inactive). Further, the inhibition in test [7] is -5.47% (inactive); in test [8] it was -0.83% (inactive).
For `CCC(C)(C)NC(=O)CN(C(=O)c1snc(C(N)=O)c1N)c1ccc2c(c1)OCO2`, the viability was 104% in test [1]; 104% (inactive) in test [3]; 110% (inactive) in test [4]; 110% (inactive) in test [5]; 102% in test [6] (setting [9]); 110% in test [6] (setting [10]). Besides, the Her2 level in test [2] was 94% (inactive). Besides, the differential viability (reversal) in test [6] (H69AR cells + 2 uM doxorubicin) is 7.68% (inactive). Besides, the inhibition is -4.93% (inactive) in test [7] and -1.27% (inactive) in test [8].
As for `CC(C)(C)NC(=O)COC(=O)c1snc(C(=O)NC2CCCCC2)c1N`, the viability in test [1] is 86%; in test [3] it was 86% (inactive); in test [4], 51.9% (inactive); in test [5] it was 101% (inactive); in test [6] (setting [9]) it was 88.1%; in test [6] (setting [10]), 101%. For the same compound, in test [2], the Her2 level was 75% (inactive). In test [6] (H69AR cells + 2 uM doxorubicin), the differential viability (reversal) was 12.7% (inactive). In addition, the inhibition in test [7] was -0.95% (inactive); in test [8] it was 1.59% (inactive).
